A short description of data set [1]: Observed AUC (0 to infinity) in C57BL/6N mouse at 150 mg/kg, po administered as single dose measured up to 8 hrs by LC-MS/MS analysis. Also on record: route oral, dose 150 mg/kg, time <=8. To be noted: in vivo. It counts as ADME, organism-based.
For data set [2] the following is noted: human, microsomes, 1 h, 1 µM.
Data set [3] addresses Dual specificity calcium/calmodulin-dependent 3',5'-cyclic nucleotide phosphodiesterase 1A (Homo sapiens, UniProt P54750). Nature of the data set: Inhibition of recombinant full length GST-tagged PDE1A (unknown origin) expressed in baculovirus infected Sf9 insect cells using FAM-cAMP as substrate incubated for 1.5 hrs by IMAP-FP assay. The method in brief:
(§1)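 PDE enzymes incubated with compound or vehicle and 50 nM TAMRA-cGMP or FAM-cAMP substrate for 1.5 h at 30 °C. Activity read by IMAP fluorescence polarization. IC50 from 10 concentrations, at least two replicates each, fitted by four-parameter logistic. Dose–response repeated at least twice; mean of at least two experiments.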

For data set [4], the target named is High affinity cGMP-specific 3',5'-cyclic phosphodiesterase 9A (Homo sapiens, UniProt O76083). Nature of the data set: Inhibition of recombinant GST-tagged full length PDE9A2 (unknown origin) expressed in baculovirus infected Sf9 insect cells using substrate incubated for 1.5 hrs by IMAP-FP assay.
Data set [5] concerns the target Cone cGMP-specific 3',5'-cyclic phosphodiesterase subunit alpha' (Homo sapiens, UniProt P51160). The data set is described as follows: Inhibition of recombinant full length GST-tagged PDE6C (unknown origin) expressed in baculovirus infected Sf9 insect cells using TAMRA-cGMP as substrate incubated for 1.5 hrs by IMAP-FP assay. The method in brief: as §1
Data set [6] addresses T1, cGMP-dependent 3',5'-cyclic phosphodiesterase (Homo sapiens, UniProt O00408). Nature of the data set: Inhibition of recombinant full length GST-tagged PDE2A (unknown origin) expressed in baculovirus infected Sf9 insect cells using FAM-cAMP as substrate incubated for 1.5 hrs by IMAP-FP assay. The method in brief:
as §1

In data set [7] the target is cGMP-inhibited 3',5'-cyclic phosphodiesterase 3A (Homo sapiens, UniProt Q14432). Nature of the data set: Inhibition of recombinant GST-tagged PDE3A (669 to end residues) (unknown origin) expressed in baculovirus infected Sf9 insect cells using FAM-cAMP as substrate incubated for 1.5 hrs by IMAP-FP assay. The method in brief:
as §1

Data set [8] in a line: Observed volume of distribution in C57BL/6N mouse at 150 mg/kg, po administered as single dose measured up to 8 hrs by LC-MS/MS analysis. To be noted: in vivo. The data set is classed as ADME, organism-based.
The target in data set [9] is 3',5'-cyclic-AMP phosphodiesterase 4B (Homo sapiens, UniProt Q07343). The data set is described as follows: Inhibition of recombinant full length GST-tagged PDE4B2 (unknown origin) expressed in baculovirus infected Sf9 insect cells using FAM-cAMP as substrate incubated for 1.5 hrs by IMAP-FP assay. Put shortly: as §1
The nature of data set [10]: Observed clearance in C57BL/6N mouse at 150 mg/kg, po administered as single dose measured up to 8 hrs by LC-MS/MS analysis. The data set is classed as ADME, organism-based. To be noted: in vivo.
The nature of data set [11]: Toxicity in athymic nude-Foxn1nu mouse assessed as body weight loss at 50 to 150 mg/kg, po bid measured immediately relative to control. It counts as organism-based. To be noted: in vivo, dose 50-150 mg/kg. Put shortly: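 Female athymic nude-Foxn1nu mice, 8–9 weeks, 18–24 g, n=4 per group. Oral gavage at 50, 100 or 150 mg/kg twice daily, or vehicle, for 28 days. Formulation ethanol/water/Maalox (7:3:90, v/v/v). Toxicity signs monitored daily. Body weight recorded daily in week 1, then twice weekly, as percent change from starting weight.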

For data set [12], the target named is T1, cGMP-dependent 3',5'-cyclic phosphodiesterase. The data set is described as follows: Inhibition of recombinant full length GST-tagged PDE2A (unknown origin) expressed in baculovirus infected Sf9 insect cells using TAMRA-cGMP as substrate incubated for 1.5 hrs by IMAP-FP assay. The method in brief: as §1
Data set [13] in a line: Toxicity in athymic nude-Foxn1nu mouse assessed as effect on spleen at 50 to 150 mg/kg, po bid for 28 days. Conditions: in vivo, 672 h, dose 50-150 mg/kg, time 28 day. It counts as organism-based.
Data set [14] deals with cAMP and cAMP-inhibited cGMP 3',5'-cyclic phosphodiesterase 10A (Homo sapiens, UniProt Q9Y233). Nature of the data set: Inhibition of recombinant GST-tagged full length PDE10A2 (unknown origin) expressed in baculovirus infected Sf9 insect cells using TAMRA-cGMP as substrate incubated for 1.5 hrs by IMAP-FP assay. The method in brief: as §1
The target of data set [15] is High affinity 3',5'-cyclic-AMP phosphodiesterase 7A (Homo sapiens, UniProt Q13946). The data set is described as follows: Inhibition of recombinant GST-tagged PDE7A (122 to end residues) (unknown origin) expressed in baculovirus infected Sf9 insect cells using FAM-cAMP as substrate incubated for 1.5 hrs by IMAP-FP assay. The method in brief:
as §1

T1 sequence (O00408 whole entry): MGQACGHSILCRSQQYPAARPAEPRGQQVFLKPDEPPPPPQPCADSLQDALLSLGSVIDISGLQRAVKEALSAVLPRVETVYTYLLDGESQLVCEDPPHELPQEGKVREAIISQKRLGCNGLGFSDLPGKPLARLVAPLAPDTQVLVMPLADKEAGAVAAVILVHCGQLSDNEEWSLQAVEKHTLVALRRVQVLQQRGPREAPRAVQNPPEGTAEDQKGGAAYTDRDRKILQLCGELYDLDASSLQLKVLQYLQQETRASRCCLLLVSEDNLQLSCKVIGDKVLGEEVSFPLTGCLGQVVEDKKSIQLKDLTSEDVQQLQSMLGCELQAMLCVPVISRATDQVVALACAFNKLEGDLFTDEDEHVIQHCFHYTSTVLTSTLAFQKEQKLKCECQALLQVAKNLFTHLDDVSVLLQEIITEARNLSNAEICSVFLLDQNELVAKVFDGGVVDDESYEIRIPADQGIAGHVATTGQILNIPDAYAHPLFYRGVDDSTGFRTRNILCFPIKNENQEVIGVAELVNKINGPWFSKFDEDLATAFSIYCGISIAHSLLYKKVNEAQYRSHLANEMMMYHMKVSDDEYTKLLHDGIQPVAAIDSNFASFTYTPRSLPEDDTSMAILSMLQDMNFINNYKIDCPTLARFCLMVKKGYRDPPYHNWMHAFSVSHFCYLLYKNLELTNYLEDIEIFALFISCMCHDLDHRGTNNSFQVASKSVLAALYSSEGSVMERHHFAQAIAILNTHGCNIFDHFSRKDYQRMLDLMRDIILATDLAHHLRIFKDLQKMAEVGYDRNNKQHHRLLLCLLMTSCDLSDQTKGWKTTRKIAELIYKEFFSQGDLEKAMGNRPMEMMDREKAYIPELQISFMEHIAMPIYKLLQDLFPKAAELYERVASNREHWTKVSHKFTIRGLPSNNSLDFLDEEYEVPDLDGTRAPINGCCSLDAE
Chain of Cone cGMP-specific 3',5'-cyclic phosphodiesterase subunit alpha' (P51160 whole entry): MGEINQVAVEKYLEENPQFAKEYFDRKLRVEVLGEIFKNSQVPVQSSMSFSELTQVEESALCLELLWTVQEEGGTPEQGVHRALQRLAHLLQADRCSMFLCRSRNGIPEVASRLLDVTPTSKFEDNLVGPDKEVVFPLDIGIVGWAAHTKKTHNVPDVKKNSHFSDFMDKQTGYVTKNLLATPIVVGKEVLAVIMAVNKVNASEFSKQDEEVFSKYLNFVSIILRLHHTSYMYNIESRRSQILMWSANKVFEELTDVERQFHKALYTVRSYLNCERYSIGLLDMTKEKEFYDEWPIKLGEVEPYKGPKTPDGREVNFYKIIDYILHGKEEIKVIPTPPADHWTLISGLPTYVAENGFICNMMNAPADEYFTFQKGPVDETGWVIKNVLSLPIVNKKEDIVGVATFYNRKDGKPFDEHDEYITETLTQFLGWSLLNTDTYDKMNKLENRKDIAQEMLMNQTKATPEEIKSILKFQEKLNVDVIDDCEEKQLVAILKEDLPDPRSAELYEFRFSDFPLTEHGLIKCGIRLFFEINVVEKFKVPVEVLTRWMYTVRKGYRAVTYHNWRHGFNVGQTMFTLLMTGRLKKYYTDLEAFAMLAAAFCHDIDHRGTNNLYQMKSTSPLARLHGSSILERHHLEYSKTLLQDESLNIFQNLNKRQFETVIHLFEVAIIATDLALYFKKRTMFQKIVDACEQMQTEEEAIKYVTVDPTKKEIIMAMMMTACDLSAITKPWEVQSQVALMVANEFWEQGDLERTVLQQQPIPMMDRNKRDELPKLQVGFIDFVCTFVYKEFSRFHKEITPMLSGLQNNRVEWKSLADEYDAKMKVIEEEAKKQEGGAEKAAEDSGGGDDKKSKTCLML
Chain of High affinity 3',5'-cyclic-AMP phosphodiesterase 7A (Q13946 whole entry): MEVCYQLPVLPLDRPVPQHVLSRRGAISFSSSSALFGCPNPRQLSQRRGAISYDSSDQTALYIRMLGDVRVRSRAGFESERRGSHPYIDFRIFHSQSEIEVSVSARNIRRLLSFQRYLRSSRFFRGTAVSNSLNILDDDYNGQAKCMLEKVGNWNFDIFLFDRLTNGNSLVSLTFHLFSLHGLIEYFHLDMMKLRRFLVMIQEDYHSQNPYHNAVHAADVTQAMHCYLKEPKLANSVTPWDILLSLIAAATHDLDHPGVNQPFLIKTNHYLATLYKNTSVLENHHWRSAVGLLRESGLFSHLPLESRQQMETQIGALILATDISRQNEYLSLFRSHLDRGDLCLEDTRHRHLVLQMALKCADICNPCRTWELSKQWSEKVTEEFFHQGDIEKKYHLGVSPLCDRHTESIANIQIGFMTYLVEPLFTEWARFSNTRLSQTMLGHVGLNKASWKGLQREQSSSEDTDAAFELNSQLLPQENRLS
Chain of Dual specificity calcium/calmodulin-dependent 3',5'-cyclic nucleotide phosphodiesterase 1A (P54750 whole entry): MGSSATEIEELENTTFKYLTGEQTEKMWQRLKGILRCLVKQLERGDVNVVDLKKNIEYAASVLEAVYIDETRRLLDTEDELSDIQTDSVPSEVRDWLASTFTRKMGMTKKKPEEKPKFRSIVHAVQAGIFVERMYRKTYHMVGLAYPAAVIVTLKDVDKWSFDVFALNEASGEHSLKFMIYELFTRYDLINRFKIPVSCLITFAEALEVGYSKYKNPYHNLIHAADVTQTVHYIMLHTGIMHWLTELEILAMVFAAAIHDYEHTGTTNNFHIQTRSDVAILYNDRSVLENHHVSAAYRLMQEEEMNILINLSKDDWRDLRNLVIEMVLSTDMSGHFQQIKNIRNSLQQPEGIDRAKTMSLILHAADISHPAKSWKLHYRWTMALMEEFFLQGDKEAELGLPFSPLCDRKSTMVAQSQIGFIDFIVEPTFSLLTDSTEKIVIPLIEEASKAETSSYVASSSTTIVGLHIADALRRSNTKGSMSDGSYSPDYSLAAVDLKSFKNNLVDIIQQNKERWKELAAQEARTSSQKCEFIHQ
Chain of cAMP and cAMP-inhibited cGMP 3',5'-cyclic phosphodiesterase 10A (Q9Y233 whole entry): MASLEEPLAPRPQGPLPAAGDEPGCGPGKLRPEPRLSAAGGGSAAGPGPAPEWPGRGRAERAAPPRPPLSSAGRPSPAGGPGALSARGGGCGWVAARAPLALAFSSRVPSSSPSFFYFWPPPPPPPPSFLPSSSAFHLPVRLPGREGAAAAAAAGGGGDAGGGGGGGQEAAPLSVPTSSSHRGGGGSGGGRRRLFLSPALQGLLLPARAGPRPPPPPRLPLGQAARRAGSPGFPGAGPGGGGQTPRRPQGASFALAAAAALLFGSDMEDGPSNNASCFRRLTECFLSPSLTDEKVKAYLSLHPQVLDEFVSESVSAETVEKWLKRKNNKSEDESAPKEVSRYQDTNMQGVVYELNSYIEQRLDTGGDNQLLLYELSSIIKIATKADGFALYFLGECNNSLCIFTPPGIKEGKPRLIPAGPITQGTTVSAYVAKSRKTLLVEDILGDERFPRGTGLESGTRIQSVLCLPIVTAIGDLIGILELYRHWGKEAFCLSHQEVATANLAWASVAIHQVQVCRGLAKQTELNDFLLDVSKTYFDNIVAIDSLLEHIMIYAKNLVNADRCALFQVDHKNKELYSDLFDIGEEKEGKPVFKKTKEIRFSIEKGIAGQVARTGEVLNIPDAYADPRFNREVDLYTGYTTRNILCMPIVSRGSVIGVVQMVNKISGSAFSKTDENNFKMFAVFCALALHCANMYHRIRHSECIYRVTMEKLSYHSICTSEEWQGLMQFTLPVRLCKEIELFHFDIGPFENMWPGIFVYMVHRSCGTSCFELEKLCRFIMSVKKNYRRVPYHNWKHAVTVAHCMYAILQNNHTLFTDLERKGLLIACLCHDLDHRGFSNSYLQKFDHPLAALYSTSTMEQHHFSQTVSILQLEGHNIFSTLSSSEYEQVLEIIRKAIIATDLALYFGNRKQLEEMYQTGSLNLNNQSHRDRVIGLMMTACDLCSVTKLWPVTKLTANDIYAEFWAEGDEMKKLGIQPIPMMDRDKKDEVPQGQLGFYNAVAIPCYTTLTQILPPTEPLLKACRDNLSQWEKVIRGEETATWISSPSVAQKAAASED
Chain of High affinity cGMP-specific 3',5'-cyclic phosphodiesterase 9A (O76083 whole entry): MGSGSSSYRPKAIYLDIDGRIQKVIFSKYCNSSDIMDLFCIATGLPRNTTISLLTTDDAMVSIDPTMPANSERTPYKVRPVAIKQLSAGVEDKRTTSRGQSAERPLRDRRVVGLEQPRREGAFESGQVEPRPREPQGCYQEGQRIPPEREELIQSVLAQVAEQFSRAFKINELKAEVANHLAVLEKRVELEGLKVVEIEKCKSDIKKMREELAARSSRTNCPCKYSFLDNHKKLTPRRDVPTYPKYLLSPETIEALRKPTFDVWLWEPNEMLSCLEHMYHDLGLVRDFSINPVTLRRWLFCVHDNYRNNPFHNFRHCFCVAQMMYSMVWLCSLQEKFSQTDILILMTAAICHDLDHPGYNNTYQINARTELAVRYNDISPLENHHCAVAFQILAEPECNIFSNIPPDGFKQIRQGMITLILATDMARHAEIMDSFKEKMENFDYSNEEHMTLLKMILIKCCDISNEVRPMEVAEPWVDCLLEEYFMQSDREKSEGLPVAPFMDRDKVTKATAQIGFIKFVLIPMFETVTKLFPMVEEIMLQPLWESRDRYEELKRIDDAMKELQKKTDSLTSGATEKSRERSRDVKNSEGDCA

As a reminder, the AUC(0-inf) is the area under the concentration-time curve extrapolated to infinity. The low end stands for low exposure, the high end for high exposure. As a reminder, the IC50 is the concentration that gives 50% inhibition. A word on the CL/F: it is clearance divided by bioavailability, as obtained after extravascular dosing. On to `COc1c(F)cc(C2CC(C(C)(C)C)=NN2c2ccc(C(=O)N3CCN(C)CC3)cc2)cc1F` (stereo not given), for which the AUC(0-inf) in data set [1] is 16200 ng·h/mL. This molecule gave a t1/2 in [2] of 22 min. The IC50 in data set [3], in data set [4], in data set [5], in [6], in data set [7] and in data set [9] was greater than 10 µM in each case. Moreover, the 50% inhibitory concentration (IC50) in data set [12], in data set [14] and in data set [15] was greater than 10 µM each time. The same molecule showed a Vd in [8] of 625 mL. Moreover, in data set [10], the CL/F was 3.09 mL/min. The Activity is reported as less than 5% in data set [11] and “Non-Toxic” in [13].

The values above are taken from ChEMBL document CHEMBL4808175 (J Med Chem, 2021).
